Among the data in ChEMBL document CHEMBL1145471, “Small molecule regulators of autophagy identified by an image-based high-throughput screen” (Proc Natl Acad Sci U S A, 2007) are Activity values, retold here.

What all share (assay type): functional
The test system of assay [1] is H4. The assay is described as follows: Increase in light chain 3-GFP+ autophagosome vesicle intensity per cell in human H4 cells at 4.8 uM after 24 hrs by high throughput fluorescence microscopy relative to control. In short, it runs like this:
(§1)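 H4 cells stably expressing LC3-GFP, seeded in 96-well plates and exposed to compound for 24 h; fixed in 4% paraformaldehyde, nuclei stained with 3 μg/ml DAPI. Automated fluorescence microscopy scored number, size and intensity of LC3-GFP spots; values expressed relative to DMSO-treated wells, rapamycin positive control. Triplicate wells, mean ± SD; experiments repeated three times.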

Assay [2] deals with H4. The assay is described as follows: Increase in light chain 3-GFP+ autophagosome vesicle number per cell in human H4 cells at 4.8 uM after 24 hrs by high throughput fluorescence microscopy relative to control. In short, it runs like this: (§2)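 H4 cells stably expressing LC3-GFP, kept in DMEM/10% FBS at 37°C, 5% CO2, were seeded in 96-well plates and exposed to compound for 24 h. Cells were then fixed in 4% paraformaldehyde and stained with 3 μg/ml DAPI. Automated fluorescence microscopy scored the number, size and intensity of LC3-GFP spots. Values are percent of DMSO wells, in triplicate, mean ± SD. Rapamycin served as positive control.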

Assay [3] relates to H4. The assay is described as follows: Increase in light chain 3-GFP+ autophagosome vesicle area per cell in human H4 cells at 4.8 uM after 24 hrs by high throughput fluorescence microscopy relative to control. In short, it runs like this: as §1
For assay [4], the system named is H4. The assay is described as follows: Induction of light chain 3-GFP level in human H4 cells at 4.8 uM after 24 hrs by high throughput fluorescence microscopy relative to control. A digest of the protocol: as §2
The test system of assay [5] is H4. The assay is described as follows: Induction of light chain 3-GFP level in human H4 cells at 6.1 uM after 24 hrs by high throughput fluorescence microscopy relative to control. In short, it runs like this:
as §2

Assay [6] has as its system H4. The assay is described as follows: Increase in light chain 3-GFP+ autophagosome vesicle number per cell in human H4 cells at 6.1 uM after 24 hrs by high throughput fluorescence microscopy relative to control. In short, it runs like this:
as §2

The subject of assay [7] is H4. The assay is described as follows: Increase in light chain 3-GFP+ autophagosome vesicle area per cell in human H4 cells at 3.8 uM after 24 hrs by high throughput fluorescence microscopy relative to control. A digest of the protocol:
as §1

In assay [8] the test system is H4. The assay is described as follows: Increase in light chain 3-GFP+ autophagosome vesicle intensity per cell in human H4 cells at 6.1 uM after 24 hrs by high throughput fluorescence microscopy relative to control. A digest of the protocol: as §1
Assay [9] concerns H4. The assay is described as follows: Increase in light chain 3-GFP+ autophagosome vesicle number per cell in human H4 cells at 4.5 uM after 24 hrs by high throughput fluorescence microscopy relative to control. A digest of the protocol:
(§3)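 H4 cells stably expressing LC3-GFP were grown in DMEM with 10% FBS and 2 mM L-glutamine at 37°C, 5% CO2. They were exposed to each compound for 24 h, with DMSO as negative and rapamycin as positive control. Cells were then fixed in 4% paraformaldehyde and stained with 3 μg/ml DAPI. High-throughput fluorescence imaging scored LC3-GFP spot number, size and intensity, expressed relative to DMSO. Mean ± SD of triplicates; experiments repeated three times.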

Assay [10] concerns H4. The assay is described as follows: Increase in light chain 3-GFP+ autophagosome vesicle area per cell in human H4 cells at 4.5 uM after 24 hrs by high throughput fluorescence microscopy relative to control. A digest of the protocol: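 H4 cells stably expressing LC3-GFP, seeded in 96-well plates and exposed to compound for 24 h; screening concentrations were 3–12 μM, with rapamycin 0.22 μM and bafilomycin A1 0.40 μM. Cells fixed in 4% paraformaldehyde and stained with 3 μg/ml DAPI. Number, size and intensity of LC3-GFP spots measured by high-throughput fluorescence microscopy and expressed as percent of DMSO-treated wells. Rapamycin was the positive control. Triplicate wells, mean ± SD; experiments repeated three times.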

Assay [11] has as its system H4. The assay is described as follows: Increase in light chain 3-GFP+ autophagosome vesicle intensity per cell in human H4 cells at 4.5 uM after 24 hrs by high throughput fluorescence microscopy relative to control. In short, it runs like this: as §3
In assay [12] the test system is H4. The assay is described as follows: Induction of light chain 3-GFP level in human H4 cells at 4.5 uM after 24 hrs by high throughput fluorescence microscopy relative to control. In short, it runs like this:
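H4 cells stably expressing LC3-GFP, grown in DMEM with 10% FBS, penicillin/streptomycin and 2 mM L-glutamine at 37°C, 5% CO2. Cells were seeded in 96-well plates and exposed to library compounds at 3–12 μM for 24 h, then fixed in 4% paraformaldehyde and stained with 3 μg/ml DAPI. LC3-GFP spot number, size and intensity were measured by high-throughput fluorescence microscopy and expressed relative to DMSO. Triplicates, mean ± SD.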

Regarding `CNc1ccc2oc(C[C@@H]3OC4(CC[C@@H]3C)O[C@H]([C@@H](C)C(=O)c3ccc[nH]3)[C@H](C)C[C@H]4C)nc2c1C(=O)O` (some centres not stated), the Activity in assay [1] is 15083%; in assay [2], 181.04%; in assay [3] it was 172.66%; in assay [4], 49.3%.
In the case of `CN(C)CCCn1cc(C2=C(c3c[nH]c4ccccc34)C(=O)NC2=O)c2ccccc21` [GF-109203], the Activity is 47.77% in assay [5], 198.94% in assay [6], 208.08% in assay [7] and 211.81% in assay [8].
For `Cn1cc(C2=C(c3cn(CCCSC(=N)N)c4ccccc34)C(=O)NC2=O)c2ccccc21` [BISINDOLYLMALEIMIDE IX], the Activity in assay [9] is recorded as 190.07%; in assay [10], 190.1%; in assay [11] it was 240.67%; in [12], 50.58%.
